As usually defined, the IC50 is the concentration that gives 50% inhibition. Higher therefore signals a need for much substance. The term MIC denotes the smallest concentration in the dilution series that meets the test's criterion for growth inhibition. A lower MIC goes with a more susceptible organism.

Assay type in all cases: functional
For experiment [1], the system named is Escherichia coli. The experiment can be described thus: Concentration of compound needed to produce linear DNA at an intensity relative to oxolinic acid at 10 ug/mL was measured on Escherichia coli for gyrase-drug induced cleavage,. The essentials: (§1)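 DNA gyrase from E. coli H560 cells. Endpoint is the minimum drug concentration (µg/mL) that converts closed circular DNA to linear DNA, through denaturation of the drug–gyrase–DNA complex, at an intensity relative to oxolinic acid at 10 µg/mL. Linear DNA is resolved by gel electrophoresis and stained with ethidium bromide. Runs in duplicate or triplicate; error of one serial dilution.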

Experiment [2] has as its system Escherichia coli. Put plainly: Dose required to protect 50% of mice from lethal infection was measured on Escherichia coli vogel(peroral administration). As to conditions: po, read-out: PD50. The essentials:
(§2)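 Female CD-1 mice (18-22 g) were challenged intraperitoneally with about 100 median lethal doses of E. coli in 5% hog gastric mucin. Single doses were given at challenge in a twofold rising series, subcutaneously as an aqueous solution or orally by gavage in 5% gum acacia. Groups of 8 mice per dose were used. PD50 was estimated from survival by log probit, with experiments run in duplicate.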

In experiment [3] the test system is Escherichia coli. The experiment can be described thus: Dose required to protect 50% of mice from lethal infection was measured on Escherichia coli vogel (subcutaneously). The following applies: sc, read-out: PD50. The essentials: as §2
The test system of the next experiment is Enterobacter cloacae. The experiment can be described thus: Minimum inhibitory concentration (MIC) of compound was measured on Enterobacter cloacae HA 2646(gram negative organism). An outline of the steps:
(§3)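 MICs (µg/mL) by standard microdilution (microtitration), with the enantiomers tested side by side with racemate across the organism panel. Aqueous stocks made up in 0.1 N NaOH or KOH. Performed in duplicate or triplicate; error of one serial dilution.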

For experiment [4], the system named is Escherichia coli. The experiment can be described thus: Minimum concentration of compound needed to produce linear DNA at an intensity relative to oxolinic acid at 10 ug/mL was measured on Escherichia coli for gyrase-drug induced cleavage. The essentials: as §1
Experiment [5] relates to Escherichia coli. The experiment can be described thus: Minimum inhibitory concentration (MIC) of compound was measured on Escherichia coli H560 (gram negative organism). The essentials:
as §3

In experiment [6] the test system is Escherichia coli. Put plainly: Minimum inhibitory concentration (MIC) of compound was measured on Escherichia coli Vogel(gram negative organism). An outline of the steps: as §3
Another experiment deals with Klebsiella pneumoniae. Put plainly: Minimum inhibitory concentration (MIC) of compound was measured on Klebsiella pneumoniae MGH-2(gram negative organism). The essentials: as §3
In the next experiment the test system is Pseudomonas aeruginosa. The experiment can be described thus: Minimum inhibitory concentration (MIC) of compound was measured on Pseudomonas aeruginosa UI-18(gram negative organism). An outline of the steps: as §3
The next experiment relates to Providencia rettgeri. Put plainly: Minimum inhibitory concentration (MIC) of compound was measured on Providencia rettgeri H1771 (gram negative organism). An outline of the steps: as §3
The subject of experiment [7] is Staphylococcus aureus. The experiment can be described thus: Minimum inhibitory concentration (MIC) of compound was measured on Staphylococcus aureus H228 (gram positive organism). An outline of the steps: as §3
For experiment [8], the system named is Staphylococcus aureus. The experiment can be described thus: Minimum inhibitory concentration (MIC) of compound was measured on Staphylococcus aureus UC-76(gram positive organism). The essentials:
as §3

For experiment [9], the system named is Streptococcus pyogenes. The experiment can be described thus: Minimum inhibitory concentration (MIC) of compound was measured on Streptococcus pyogenes C203 (gram positive organism). An outline of the steps:
as §3

Experiment [10] relates to Streptococcus pyogenes. The experiment can be described thus: Dose required to protect 50% of mice from lethal infection was measured on Streptococcus pyogenes C203 (p.o. administration). As to conditions: po, read-out: PD50. An outline of the steps: (§4)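 The lethal systemic infection in female CD-1 mice (18-22 g) was an intraperitoneal challenge of about 100 median lethal doses. Compound was given once at challenge in twofold rising doses, subcutaneously as an aqueous solution or orally by gavage in 5% gum acacia. PD50 was estimated by log probit from survival of groups of 8 mice, with experiments run in duplicate.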

Experiment [11] has as its system Streptococcus pyogenes. The experiment can be described thus: Dose required to protect 50% of mice from lethal infection was measured on Streptococcus pyogenes C203 (s.c.). As to conditions: sc, read-out: PD50. An outline of the steps: as §4
In another experiment the test system is Enterococcus faecalis. Put plainly: Minimum inhibitory concentration (MIC) of compound was measured on Streptococcus faecalis MGH-2(gram positive organism). The essentials: as §3
The test system of experiment [12] is Streptococcus pneumoniae. The experiment can be described thus: Dose required to protect 50% of mice from lethal infection was measured on Streptococcus pneumoniae SV-1(peroral administration). The following applies: po, read-out: PD50. An outline of the steps:
(§5)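 Female CD-1 mice (18-22 g) received an intraperitoneal challenge of about 100 median lethal doses of S. pneumoniae in tryptic soy broth. A single dose was given at challenge in a twofold rising series, subcutaneously in aqueous solution or by oral gavage in 5% gum acacia. Survival of 8 mice per dose gave PD50 by log probit, with experiments run in duplicate.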

For experiment [13], the system named is Streptococcus pneumoniae. Put plainly: Dose required to protect 50% of mice from lethal infection was measured on Streptococcus pneumoniae SV-1 (subcutaneously). As to conditions: sc, read-out: PD50. An outline of the steps: as §5
In experiment [14] the test system is Streptococcus pneumoniae. The experiment can be described thus: Minimum inhibitory concentration (MIC) of compound was measured on Streptococcus pneumoniae SV-1(gram positive organism). The essentials: as §3

In brackets after ≈: the same amount, converted by molar mass. A value given as a limit tells only on which side of the number the result lay.

For the molecule `CCn1cc(C(=O)O)c(=O)c2cc(F)c(N3CCNCC3)cc21` [NORFLOXACIN], the IC50 with Escherichia coli [1] is 5.5 µg/mL (≈ 17.2 µM). For the same molecule, the ED50 was 1 mg/kg in the experiment with Escherichia coli [2]; 0.7 mg/kg in the experiment on Escherichia coli [3]; over 100 mg/kg in the experiment with Streptococcus pyogenes [10]; 45 mg/kg in the experiment on Streptococcus pyogenes [11]; 150 mg/kg in the experiment on Streptococcus pneumoniae [12]; over 100 mg/kg in the experiment with Streptococcus pneumoniae [13]. Besides, the minimal inhibitory concentration (MIC) was found to be 0.1 µg/mL (≈ 0.313 µM) in the experiment on Enterobacter cloacae; 0.1 µg/mL (≈ 0.313 µM) against Escherichia coli [5]; 0.025 µg/mL (≈ 0.0783 µM) with Escherichia coli [6]; 0.05 µg/mL (≈ 0.157 µM) against Klebsiella pneumoniae; 0.2 µg/mL (≈ 0.626 µM) against Pseudomonas aeruginosa; 0.025 µg/mL (≈ 0.0783 µM) against Providencia rettgeri. The MIC is 0.8 µg/mL (≈ 2.51 µM) with Staphylococcus aureus [7]; 0.05 µg/mL (≈ 0.157 µM) against Staphylococcus aureus [8]; 0.8 µg/mL (≈ 2.51 µM) in the experiment on Streptococcus pyogenes [9]; 1.6 µg/mL (≈ 5.01 µM) against Enterococcus faecalis; 1.6 µg/mL (≈ 5.01 µM) in the experiment on Streptococcus pneumoniae [14]. In the experiment with Escherichia coli [4], this molecule gave a Concentration of 1 µg/mL.

These data come from ChEMBL document CHEMBL1123601, “Enantiomers of 1-ethyl-7-[3-[(ethylamino)methyl]-1-pyrrolidinyl]-6,8-difluoro-1,4- dihydro-4-oxo-3-quinoline-carboxylic acid: preparation and biological activity” (J Med Chem, 1987).
